# Measured values as given in ChEMBL document CHEMBL1133441, “Development of novel quinone phosphorodiamidate prodrugs targeted to DT-diaphorase” (2000).
# Columns and labels:
# [1] = biological target: NAD(P)H dehydrogenase [quinone] 1 (Homo sapiens) (UniProt P15559); test: Ratio of Vmax and Km; set-up: unit not given here
# In short: (§1)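 Purified human DT-diaphorase (4.8 × 10-4 mg) with 1 mM NADH, 55 µM cytochrome c, 0.01 mM dithiothreitol in 0.05 M Tris pH 7.6; quinone in DMSO starts reaction. Run in triplicate at 25 °C, following cytochrome c reduction at 550 nm, no-enzyme background controls. Initial linear rates; KM and Vmax from Hanes plot.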
# [2] = biological target: NAD(P)H dehydrogenase [quinone] 1 (Homo sapiens) (UniProt P15559); test: Kinetic analysis using purified human DT-diaphorase.; in short: as §1
# [3] = biological target: NAD(P)H dehydrogenase [quinone] 1 (Homo sapiens) (UniProt P15559); test: Ratio of Kcat and Km; in short: as §1
# BE = test: cytotoxic activity against human colon carcinoma BE cell lines.; format: functional
# In short: (§2)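 Clonogenic survival: exponentially growing cells suspended at 1.7-2 × 10^5 cells/mL in serum-free MEM/HEPES, exposed 2 h at 37 °C, 5% CO2 to five final drug concentrations (solvent ethanol or DMSO, at most 1%), washed, plated at 2-3 densities, grown 10 days. Crystal violet-stained colonies of ≥50 cells counted; LC99 from log surviving fraction vs concentration.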
# HT-29 = test: cytotoxic activity against human colon carcinoma HT-29 cell lines.; format: functional; in short: as §2
# NAD(P)H dehydrogenase [quinone] 1 (Homo sapiens), sequence (P15559 whole entry): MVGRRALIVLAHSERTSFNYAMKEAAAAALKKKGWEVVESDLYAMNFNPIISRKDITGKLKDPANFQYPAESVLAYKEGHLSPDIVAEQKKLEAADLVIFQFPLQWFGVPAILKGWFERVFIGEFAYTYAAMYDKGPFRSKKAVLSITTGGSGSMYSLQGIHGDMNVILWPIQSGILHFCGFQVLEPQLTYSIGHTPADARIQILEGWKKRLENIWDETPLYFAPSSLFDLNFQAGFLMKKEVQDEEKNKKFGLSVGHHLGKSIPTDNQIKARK
Structure (SMILES),Ratio [1],k cat [2],Ratio [3],LC99 (BE),LC99 (HT-29)
NP(=O)(OCC1=C(Br)C(=O)c2ccccc2C1=O)N(CCCl)CCCl (stereo not drawn),2.7,97 s⁻¹,3,3.3 µM,4.1 µM
CC1=C(COP(=O)(N(C)CCBr)N(C)CCBr)C(=O)c2ccccc2C1=O,0.44,180 s⁻¹,0.5,0.44 µM,1.5 µM
Cn1c(COP(N)(=O)N(CCBr)CCBr)nc2c1C(=O)C=CC2=O (stereo not drawn),0.28,66 s⁻¹,3.1,120 µM,130 µM
CC1=C(COP(N)(=O)N(CCBr)CCBr)C(=O)c2ccccc2C1=O (stereo not drawn),0.81,63 s⁻¹,9.1,1.2 µM,1.7 µM
CC1=C(COP(N)(=O)N(CCCl)CCCl)C(=O)c2ccccc2C1=O (stereo not drawn),0.76,78 s⁻¹,8.6,1 µM,2.1 µM
CC1=CC(=O)c2ccccc2C1=O,0.5,700 s⁻¹,5.8,,
CC(=O)OCC1=CC(=O)c2ccccc2C1=O,1.4,280 s⁻¹,1.6,22 µM,64 µM
CN(CCBr)P(=O)(OCC1=CC(=O)c2ccccc2C1=O)N(C)CCBr,1.1,115 s⁻¹,1.3,1.2 µM,4.5 µM
Cn1c(COP(N)(=O)N(CCCl)CCCl)nc2c1C(=O)C=CC2=O (stereo not drawn),0.4,41 s⁻¹,4.5,300 µM,220 µM
CSC1=C(COP(N)(=O)N(CCCl)CCCl)C(=O)c2ccccc2C1=O (stereo not drawn),1.1,72 s⁻¹,1.2,5.9 µM,4.2 µM
NP(=O)(OCC1=CC(=O)c2ccccc2C1=O)N(CCBr)CCBr (stereo not drawn),2,46 s⁻¹,2.2,4.6 µM,7.8 µM
NP(=O)(OCC1=CC(=O)c2ccccc2C1=O)N(CCCl)CCCl (stereo not drawn),1.8,51 s⁻¹,2,13 µM,11 µM
CN(CCCl)P(=O)(OCC1=CC(=O)c2ccccc2C1=O)N(C)CCCl,1.2,190 s⁻¹,1.4,2.8 µM,4.5 µM
O=C1C=C(COP(=O)(NCCCl)NCCCl)C(=O)c2ccccc21,2.1,88 s⁻¹,2.3,7.8 µM,14 µM
NP(=O)(OCC1=CC(=O)c2ccccc2C1=O)N1CCOCC1 (stereo not drawn),0.83,15 s⁻¹,0.16,72 µM,89 µM
